According to ChEMBL document CHEMBL2057186, “Application of the bicyclo[1.1.1]pentane motif as a nonclassical phenyl ring bioisostere in the design of a potent and orally active γ-secretase inhibitor” (J Med Chem, 2012):

Legend:
[1] = Plasma clearance in Sprague-Dawley rat at 1 mg/kg, iv; type: ADME, organism-based; parameters: dose 1 mg/kg, route intravenous
Outline: (§1)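 Female rats were dosed once, 1 mg/kg iv (2 mL/kg, 0.5 mg/mL) or 5 mg/kg po (10 mL/kg, 0.5 mg/mL). Vehicle was 40% (w/v) hydroxypropyl-β-cyclodextrin. Plasma was sampled to 24 h. Values are means ± SEM (n = 3).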

[2] = Fraction unbound in 129/sve mouse plasma at 30 mg/kg, po administered as single dose; type: ADME, organism-based; parameters: dose 30 mg/kg, route oral
Mus musculus [3] = test: Antialzheimer activity in 129/sve mouse assessed as reduction in amyloid beta40 level in plasma at 30 mg/kg, po administered as single dose measured at 1 hr by ELISA relative to vehicle treated control; type: functional; parameters: scale not given: the % may be the effect or the level left
Outline: (§2)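 Wild-type male 129/sve mice received a single oral dose in Phosal 50 PG/Tween 80 vehicle. Aβ40 was measured in brain, CSF and plasma and Aβ42 in brain over a time course. Levels are expressed as % of vehicle-treated animals. Values are mean ± SEM, n = 5 or 8 per time point.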

[4] = AUC (0 to 24 hrs) in Sprague-Dawley rat at 1 mg/kg, iv; type: ADME, organism-based; parameters: time < 24 hr, dose 1 mg/kg, route intravenous; conditions: plasma
Outline: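 Single-dose PK in female rats; iv at 1 mg/kg (2 mL/kg, 0.5 mg/mL) and po at 5 mg/kg (10 mL/kg, 0.5 mg/mL), both formulated in 40% (w/v) hydroxypropyl-β-cyclodextrin.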

[5] = Ratio of drug level in brain to plasma in 129/sve mouse at 30 mg/kg, po administered as single dose by LC-MS/MS analysis; type: ADME, organism-based; parameters: dose 30 mg/kg, route oral; conditions: read-out: BPR
Outline: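 Wild-type male 129/sve mice were dosed orally once in 98% Phosal 50 PG/2% Tween 80. Brain/plasma ratio was taken as AUC_brain/AUC_plasma, using mean-concentration AUCs from a nonserial design.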

Liver microsomes = test: Drug metabolism in human liver microsomes assessed as GSH/GSH-EE adduct formation after 60 mins by LC/MS/MS analysis; type: ADME, Microsome; conditions: 1 h
Mus musculus [6] = test: Antialzheimer activity in 129/sve mouse assessed as reduction in amyloid beta40 level in brain at 30 mg/kg, po administered as single dose measured at 5 hrs by ELISA relative to vehicle treated control; type: functional; parameters: scale not given: the % may be the effect or the level left; outline: as §2
[7] = AUC (last) in 129/sve mouse cerebrospinal fluid at 30 mg/kg, po administered as single dose by LC-MS/MS analysis; type: ADME, organism-based; parameters: time 0 - last, dose 30 mg/kg, route oral
Outline: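 Wild-type male 129/sve mice received a single oral dose in 98% (v/v) Phosal 50 PG / 2% Tween 80. Drug was measured in plasma, brain and CSF. Study was nonserial, so AUC came from mean matrix concentrations at each time point. Values are mean ± SD (n = 4 or 5).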

Cytochrome P450 2C19 = Cytochrome P450 2C19 (Homo sapiens, UniProt P33261); test: Inhibition of CYP2C19 in human liver microsomes using (S)-mephenytoin as substrate; type: ADME, Microsome
P-gp = test: Efflux ratio of apparent permeability from basal to apical side to apical to basal side of MDCK cells expressing human P-gp; type: ADME, cell-based, Canis lupus familiaris; conditions: dog, MDCK-MDR1
Outline: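 Monolayers were MDCK cells transfected with the human P-glycoprotein (MDR1) gene. Permeability was measured basolateral-to-apical and apical-to-basolateral, and the BA/AB ratio was reported.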

[8] = Ratio of fraction unbound in brain to fraction unbound in plasma in Sprague-Dawley rat; type: ADME
[9] = Oral bioavailability in Sprague-Dawley rat at 5 mg/kg; type: ADME, organism-based; conditions: in vivo; outline: as §1
[10] = Ratio of drug level in brain to plasma in Sprague-Dawley rat; type: ADME; conditions: read-out: BPR
[11] = Fraction unbound in 129/sve mouse brain at 30 mg/kg, po administered as single dose; type: ADME, organism-based; parameters: dose 30 mg/kg, route oral
[12] = Tmax in 129/sve mouse brain at 30 mg/kg, po administered as single dose by LC-MS/MS analysis; type: ADME, organism-based; parameters: dose 30 mg/kg, route oral
Outline: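 Single-dose oral PK in wild-type male 129/sve mice. Formulation was 98% (v/v) Phosal 50 PG with 2% Tween 80. Compound was measured in plasma, brain and CSF. Values are means ± standard deviations (n = 4 or 5).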

Chain of Cytochrome P450 2C19 (P33261 whole entry): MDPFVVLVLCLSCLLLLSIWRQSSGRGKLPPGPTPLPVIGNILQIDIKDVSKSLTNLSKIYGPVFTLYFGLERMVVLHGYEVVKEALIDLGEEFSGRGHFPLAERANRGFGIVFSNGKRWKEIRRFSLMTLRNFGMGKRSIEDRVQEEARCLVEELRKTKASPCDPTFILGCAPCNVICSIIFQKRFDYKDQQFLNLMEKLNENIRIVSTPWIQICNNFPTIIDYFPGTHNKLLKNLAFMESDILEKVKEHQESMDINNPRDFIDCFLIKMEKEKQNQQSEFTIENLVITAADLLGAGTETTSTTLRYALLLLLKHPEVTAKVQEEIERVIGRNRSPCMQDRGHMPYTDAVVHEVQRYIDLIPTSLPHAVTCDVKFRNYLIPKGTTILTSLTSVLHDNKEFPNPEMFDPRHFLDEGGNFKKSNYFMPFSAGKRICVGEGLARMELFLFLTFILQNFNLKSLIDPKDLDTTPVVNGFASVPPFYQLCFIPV

- clearance [1]: 13.3 mL/min/kg
- fraction unbound [2]: 0.0354
- AUC(0-t) at 24 h [4]: 2.54 µM·h
- Kp [5]: 0.84
- Drug metabolism (Liver microsomes): Not Active
- AUC(0-t) [7]: 0.118 µM·h
- inhibition (INH) (Cytochrome P450 2C19): Not Active
- efflux ratio (P-gp): 1.66
- Ratio [8]: 0.34
- bioavailability [9]: 100%
- Kp [10]: 0.61
- fraction unbound [11]: 0.026
- Tmax [12]: 1 h
SMILES: NC(=O)[C@@H](CCC(F)(F)F)N(CC12CC(c3ncon3)(C1)C2)S(=O)(=O)c1ccc(Cl)cc1
- Activity (Mus musculus [3]): 59%
- Activity (Mus musculus [6]): 64%
